Compound activity as filed in PubChem BioAssay.
Dynein transport = inhibitors of GR-EGFP nuclear translocation, primary screen, dynein cargo transport inhibitor project, imaging, high-content, 3617.4 mouse cells; test concentration mostly 20 µM; stimulated with dexamethasone, 1 µM; hits give low values; z-score, hits read low; 220,000 tested, 0.47% active; AID 1381, 2008;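 active = plate z-score of nuclear minus cytoplasmic receptor signal below a set negative limit, without overly bright fluorescence or cell loss, cut at about -3.5 in these data, passing the limit was not always enough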;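 note: z-score of nuclear minus cytoplasmic ring GR-EGFP intensity difference per well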
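Also added: dexamethasone, 1.0 µM final. Medium: tet-free, stripped-serum medium. Detection: fixed, Hoechst-stained cells imaged at 10x for EGFP. Read-out: nuclear-to-cytoplasmic GR-EGFP distribution per well. Times: induction 48 h, compound 1 h, agonist 30 min.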
L major viab = Leishmania major promastigote growth inhibition, primary screen; Leishmania major promastigotes, resazurin fluorescence viability; 200,000 tested, 9% active; inhibition, % at 10 µM; in the data active = inhibition above about 50%;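 note: promastigotes grown with compound for 44 hours at 28 °C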
MT stabilizer = microtubule stabilizers in HeLa cells, primary screen, imaging, high-content imaging; HeLa tubulin immunostaining HCS, 24 h; share of cells brighter than vehicle mean+2SD; % tubulin-high responders, % at 10 µM; 200,000 tested, 0.83% active;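 active = plate Z-score above 3 for both tubulin-high and condensed-nucleus cell shares, with cell loss under 80%, at 10 µM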;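 note: anti alpha tubulin signal scored within the nucleus-defined area of each cell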
CHOP inh = inhibitors of CHOP promoter induction, primary screen, cell-based, unfolded protein response, luciferase reporter | CHO-K1 CHOP-promoter luciferase, tunicamycin-induced, 15-18 h | AID 2732, 2010 | inhibition, % at 10 µM | 220,000 tested, 3.8% active;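 active = compounds that reduced the stress-induced luciferase reporter signal by more than about 70% of percent inhibition, limit read from the data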;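 note: 0% = tunicamycin plus vehicle and 100% = wells without tunicamycin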
Autophagy HCS = autophagy modulators in MEF cells, primary screen, imaging, high-content, MEF GFP-LC3 | MEF GFP-LC3 puncta imaging; test concentration mostly 10 µM | calls only at 10 µM (by protocol) | 190,000 tested, 0.98% active | AID 463193, 2010;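 active = percentage of spot-positive cells more than 3 SD above its plate mean, without a fluorescence outlier flag or 80% toxicity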;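 note: spot-positive cell cutoff set from DMSO-treated cells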
b-catenin transl = modulators of beta-catenin nuclear translocation, primary screen, imaging, HeLa cells, immunofluorescence, high-content. 190,000 tested, 0.3% active. nuclear translocation activity, % at 5 µM;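 active = nuclear translocation activity above 50% at 5 µM, with a well cell count of 50 or more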;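 note: per-cell ratio of nuclear to cytoplasmic median beta-catenin stain intensity; plate controls were DMSO negative control for no effect and GSK-3 inhibitor IX positive control for full effect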
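System: Human HeLa cells, endogenous beta-catenin | Compound dosing: 5 µM primary, 0.02–20 µM confirmation | Timing: 24 h compound exposure at 37°C, 5% CO2 | Measured by: Fluorescence imaging of beta-catenin antibody stain plus DAPI | Read-out basis: % activation of per-cell nuclear versus cytoplasmic median beta-catenin signal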
Active calls of the source: *; i = inactive; x = no result shown; + = active, no number. An excerpt weighted towards active compounds, which were near 12% of everything screened.

SMILES	Dynein transport	L major viab	MT stabilizer	CHOP inh	Autophagy HCS	b-catenin transl
Cc1ccc(-c2csc(NC(=O)COc3ccc(N(C)S(=O)(=O)c4ccc(C)cc4)cc3)n2)cc1	0.3	90.4*	2.5	60.4	i	1.0
CC(=O)Nc1ccc(N=Nc2ccccc2)cc1	-0.0987	-13.9	1.4	20.3	i	1.1
CN1/C(=C\C(=O)c2cccs2)C(C)(C)c2ccccc21	0.106	22.1	4.8	27.3	i	-1.1
O=C1O/C(=C/c2ccccc2)N=C1c1ccccc1	-0.985	-0.4	2.9	87.2*	i	x
COc1ccc(CCNC(=S)NCCc2c[nH]c3ccccc23)cc1	-0.52	90.7*	5.6	21.0	i	0.4
COc1ccc(OCC(=O)NCCc2c[nH]c3ccccc23)cc1	0.68	64.4*	2.7	13.9	i	-0.5
COc1ccc(C/C(C)=N/NC(=O)C2COc3ccccc3O2)cc1 (stereo unspecified)	-0.546	-9.3	1.9	11.2	i	0.4
CC(/C=C/c1ccc2c(c1)OCO2)=N\NC(=O)COc1ccccc1C	0.329	-5.0	4.0	-4.3	i	0.9
CC1(C)Cc2c(c(N3CCOCC3)nc3sc4c(NN)ncnc4c23)CS1	1.4	97.1*	2.1	-20.6	i	2.0
CC(=O)c1cc(CN2CCN(CCC(C)C)C(CCO)C2)cs1 (stereo unspecified)	0.607	x	x	13.7	x	-1.1
CC(C)(C)n1nnnc1C(c1cccs1)N1CCN(Cc2ccccc2)CC1 (stereo unspecified)	-0.175	22.5	1.7	7.7	i	x
Cc1ccc(NC2CCCCC2NS(=O)(=O)c2ccc(Cl)cc2)cc1 (stereo unspecified)	0.0439	6.0	1.4	90.5*	i	-0.1
O=C(COC(=O)CNC(=O)c1ccccc1)Nc1cccc(Br)c1	0.278	-3.4	2.1	7.0	i	-0.4
Cc1ccc(CNS(=O)(=O)c2ccc3c(c2)n(C)c(=O)c(=O)n3C)cc1	-0.101	99.3*	3.5	-6.8	i	-5.2
CCn1cc(CNC(=O)c2c(-c3c(Cl)cccc3Cl)noc2C)c(C)n1	0.0807	-3.1	2.4	-40.0	i	x
CCc1nccn1C(=O)c1cnn2c(C(F)F)cc(-c3ccc(C)cc3)nc12	-1.13	-4.0	4.6	38.0	i	-0.3
O=C(c1ccccc1CCc1ccccc1)N1CCOCC1	-0.179	-3.2	4.3	5.5	i	-0.3
Cn1c(=O)c(C(=O)COC(=O)c2cc(-c3ccco3)nc3ccccc23)c(N)n(Cc2ccccc2)c1=O	-0.922	98.7*	2.7	-32.0	i	x
CCN(CC)c1ccc(CNc2nc3ccccc3n2C(C)C)cc1	-0.308	x	x	8.7	x	0.6
CC(C)(C)c1ccc(C(CC(=O)O)NC(=O)c2ccccc2F)cc1 (stereo unspecified)	-0.73	-8.1	4.9	-8.7	i	-0.8
CCOC(=O)c1ccc(Oc2cc(C)nc(SC)n2)cc1	-0.81	-7.7	44.3*	x	i	0.1
COc1ccc(-c2cnnc(N/N=C/c3ccc(O)c(OC)c3)n2)cc1	-0.0351	53.6*	3.7	7.1	i	11.6
COc1cc2c(C(=O)N3CCOCC3)c(CSc3ccccc3)n(C)c2cc1Br	0.949	47.0	2.6	-22.7	i	1.6
Cc1ccc(C(=O)N2CC(C)SC2=Nc2cccc(S(=O)(=O)N(C)C)c2)cc1 (stereo unspecified)	-0.599	94.6*	6.2	-5.5	i	-0.7
CCN1CCN(Cc2ccc(NC(=O)c3ccc(C)c(NC(=O)c4nccnc4N)c3)cc2C(F)(F)F)CC1	0.995	x	x	79.0*	x	-1.7
Cc1nn(-c2ccccc2)c(C)c1/C=C/C(=O)OCC(=O)Nc1ncc(Cl)cc1Cl	0.0933	77.8*	2.3	21.1	i	0.2
